The results in this text go back to PMC7938327 (Journal of medicinal chemistry, 2017).

“Also recorded” adds a separate entry of the source.

For data set [1], the target named is T1, human recombinant ATX (Homo sapiens, UniProt Q13822). The data set is described as follows: ATX lysophospholipase D activity, FS-3 hydrolysis. In kind it is biochemical. To be noted: for ATX inhibitory activity (in words): FS-3 substrate; for mechanism: FS-3 0 to 10 μM, inhibitor 0, 0.5 × IC50 or 2 × IC50, best global fit.
Data set [2] concerns the target T1, human recombinant ATX. Description: ATX nucleotide pyrophosphatase activity, pNP-TMP hydrolysis. In kind it is biochemical. To be noted: 1 mM pNP-TMP, 4 nM ATX, compound 0 to 1 μM. In short, it runs like this:
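Human recombinant FLAG-tagged ATX was expressed in Sf9 insect cells and purified on anti-FLAG resin. Absorbance at 405 nm was read every 2 min for 1 h.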

The nature of data set [3]: In vitro stability in 4T1 cell culture by LC-MS. In kind it is in vitro ADME, mouse. Particulars: 40 h of exposure to 4T1 cells.
Data set [4] has as its system A2058 human melanoma cells. Description: ATX-mediated in vitro invasion assay. The format is cell-based. To be noted: exogenous LPC and recombinant ATX.
The target in a further data set is LPA1 (Homo sapiens, UniProt Q92633). Description: LPA-mediated Ca2+ mobilization, LPA1 RH7777 cells. In kind it is cell-based. To be noted: LPA1-elicited Ca2+ responses. The method in brief:
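Rat hepatoma RH7777 cells stably expressing LPA1 were seeded at 5 × 10^4 per well on poly-L-lysine, left overnight, then serum-deprived 4 h in HEPES-Krebs buffer pH 7.4. Cells were loaded 30 min with 4.5 μg/mL Fura-2AM plus 0.45% Pluronic F-127. […] The 340/510 and 380/510 nm ratio was read every 3.42 s for 70 s, normalized to LPA Emax, and fitted by variable-slope regression for IC50.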
On the technique in general: Calcium flux is commonly read through the fluorescence of an indicator in the cells.

The subject of data set [5] is 4T1-TaxR cancer stem-like cells (mammospheres). Description: 4T1-TaxR mammosphere viability with paclitaxel. In kind it is cell-based, mouse.

Chain of LPA1 (Q92633 whole entry, species assumed): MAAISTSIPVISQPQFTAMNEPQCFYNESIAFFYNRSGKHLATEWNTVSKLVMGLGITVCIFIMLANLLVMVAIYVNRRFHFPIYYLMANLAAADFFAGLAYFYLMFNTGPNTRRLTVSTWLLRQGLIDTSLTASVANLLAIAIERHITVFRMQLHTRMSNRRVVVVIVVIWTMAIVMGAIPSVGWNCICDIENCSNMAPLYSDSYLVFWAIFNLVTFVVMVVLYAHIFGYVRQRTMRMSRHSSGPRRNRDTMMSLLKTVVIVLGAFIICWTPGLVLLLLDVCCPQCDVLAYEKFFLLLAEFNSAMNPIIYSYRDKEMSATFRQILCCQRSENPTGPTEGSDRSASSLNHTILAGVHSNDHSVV

As to “4-(2,4-Dichloro-5-(morpholinosulfonyl)benzamido)-2,6-difluoro-benzoic Acid [Compound 4]”, the “ATX inhibitory activity (in words)” value on human recombinant ATX [1] is “inactive”. Also, the pNP-TMP inhibition result on human recombinant ATX [2] is reported as “none”. In the case of `O=C(Nc1cccc(F)c1)c1cc(S(=O)(=O)N2CCOCC2)c(Cl)cc1Cl` [Compound 3, 2,4-Dichloro-N-(3-fluorophenyl)-5-(morpholinosulfonyl)-benzamide], the “in vitro stability (in words)” value in data set [3] is recorded as “significant stability”. The mechanism entry at human recombinant ATX [1] was “competitive”. Besides, at human recombinant ATX [2], the pNP-TMP inhibition result is “none”. For `O=C(Nc1ccc(F)c(F)c1)c1cc(S(=O)(=O)N2CCOCC2)c(Cl)cc1Cl` [Compound 3a, 2,4-Dichloro-N-(3,4-difluorophenyl)-5-(morpholinosulfonyl)-benzamide], the “inhibition of A2058 cell invasion, screen at 10 μM” value in data set [4] (10 μM, compared with 30) was “as effective as 30”. In addition, the “inhibition of A2058 cell invasion (in words)” value in data set [4] (dose–response) is “inhibit ATX-dependent invasion; also recorded: dose dependently decreased A2058 cell invasion”. Moreover, the “fold IC50 improvement relative to parent compound 3” value at human recombinant ATX [1] (ATX, FS-3) amounted to 4 fold. On human recombinant ATX [1], the mechanism result is reported as “competitive”. At human recombinant ATX [2], the pNP-TMP inhibition entry is on record as “none”. For the compound `O=C(Nc1c(F)c(F)c(F)c(F)c1F)c1cc(S(=O)(=O)N2CCOCC2)c(Cl)cc1Cl` [Compound 3c, 2,4-Dichloro-5-(morpholinosulfonyl)-N-(perfluorophenyl)-benzamide], at human recombinant ATX [1], the “ATX inhibitory activity (in words)” value is recorded as “poorly active”. In addition, the pNP-TMP inhibition result at human recombinant ATX [2] is listed as “none”.

Consider `O=C(Nc1cc(Cl)c(Cl)c(Cl)c1)c1cc(S(=O)(=O)N2CCOCC2)c(Cl)cc1Cl` [Compound 3d, 2,4-Dichloro-5-(morpholinosulfonyl)-N-(3,4,5-trichlorophenyl)-benzamide], for which the “ATX inhibitory activity (in words)” value on human recombinant ATX [1] is given as “poorly active”. Besides, the pNP-TMP inhibition entry on human recombinant ATX [2] is reported as “none”. The corresponding values for `COc1cc(NC(=O)c2cc(S(=O)(=O)N3CCOCC3)c(Cl)cc2Cl)cc(OC)c1OC` [Compound 3e, 2,4-Dichloro-5-(morpholinosulfonyl)-N-(3,4,5-trimethoxyphenyl)-benzamide] are “poorly active” and “none”. Turning to `O=C(Nc1cc(Cl)c(F)c(Cl)c1)c1cc(S(=O)(=O)N2CCOCC2)c(Cl)cc1Cl` [Compound 3g, 2,4-Dichloro-N-(3,5-dichloro-4-fluorophenyl)-5-(morpholinosulfonyl)benzamide], the “antagonist activity at LPA1 (in words)” value at LPA1 was “exhibited antagonist activity; also recorded: effective in antagonizing LPA1-elicited Ca^2+ responses”. In addition, on human recombinant ATX [1] (ATX, FS-3), the “fold higher potency of 3g over 3f” value was 2 fold. The mechanism entry on human recombinant ATX [1] was “competitive”. In addition, at human recombinant ATX [2], the pNP-TMP inhibition entry is “none”.

Regarding `N#Cc1c(F)cc(NC(=O)c2cc(S(=O)(=O)N3CCOCC3)c(Cl)cc2Cl)cc1F` [Compound 3h, 2,4-Dichloro-N-(4-cyano-3,5-difluorophenyl)-5-(morpholinosulfonyl)benzamide], the pNP-TMP inhibition entry at human recombinant ATX [2] is “none”. Turning to `COC(=O)c1c(F)cc(NC(=O)c2cc(S(=O)(=O)N3CCOCC3)c(Cl)cc2Cl)cc1F` [Compound 3i, Methyl 4-(2,4-Dichloro-5-(morpholinosulfonyl)benzamido)-2,6-difluorobenzoate], the pNP-TMP inhibition entry on human recombinant ATX [2] is “none”. Same read-out and setting: next, `O=C(Nc1cc(F)c(F)c(F)c1Br)c1cc(S(=O)(=O)N2CCOCC2)c(Cl)cc1Cl` [Compound 5, N-(2-Bromo-3,4,5-trifluorophenyl)-2,4-dichloro-5-(morpholinosulfonyl)benzamide]: “none”. As to `O=S(=O)(c1cc(-c2nc3cccc(F)c3o2)c(Cl)cc1Cl)N1CCOCC1` [Compound 7, 2-(2,4-Dichloro-5-(morpholinosulfonyl)phenyl)-7-fluorobenzo[d]-oxazole], the “ATX inhibitory activity (in words)” value on human recombinant ATX [1] is reported as “failed to inhibit ATX”. Moreover, the pNP-TMP inhibition result at human recombinant ATX [2] is “none”. Take `O=S(=O)(c1cc(-c2nc3cc(F)c(F)cc3[nH]2)c(Cl)cc1Cl)N1CCOCC1` [Compound 8, 4-((2,4-Dichloro-5-(5,6-difluoro-1H-benzo[d]imidazol-2-yl)-phenyl)sulfonyl)-morpholine]: the “ATX inhibitory activity (in words)” value at human recombinant ATX [1] is given as “failed to inhibit ATX”. The pNP-TMP inhibition result on human recombinant ATX [2] is on record as “none”. In the case of `CN(C(=O)c1cc(S(=O)(=O)N2CCOCC2)c(Cl)cc1Cl)c1cccc(F)c1` [Compound 9, 2,4-Dichloro-N-(3-fluorophenyl)-N-methyl-5-(morpholinosulfonyl)benzamide], the “ATX inhibitory activity (in words)” value at human recombinant ATX [1] is “only very weak potency”. Further, on human recombinant ATX [2], the pNP-TMP inhibition entry is recorded as “none”. The matching figures for `O=S(=O)(c1cc(CNc2ccc(F)c(F)c2)c(Cl)cc1Cl)N1CCOCC1` [Compound 10, N-(2,4-Dichloro-5-(morpholinosulfonyl)benzyl)-3,4-difluoroani-line]: “inactive” and “none”. As to `O=S(=O)(c1cc(CNc2cc(F)c(F)c(F)c2)c(Cl)cc1Cl)N1CCOCC1` [Compound 11, N-(2,4-Dichloro-5-(morpholinosulfonyl)benzyl)-3,4,5-trifluoroani-line], the pNP-TMP inhibition result on human recombinant ATX [2] was “none”. As to `O=S(=O)(c1cc(C(=S)Nc2cccc(F)c2)c(Cl)cc1Cl)N1CCOCC1` [Compound 12, 2,4-Dichloro-N-(3-fluorophenyl)-5-(morpholinosulfonyl)-benzothioamide], the “ATX inhibitory activity (in words)” value at human recombinant ATX [1] is reported as “retained similar inhibitory activity as the amide analogues”. At human recombinant ATX [2], the pNP-TMP inhibition entry is “none”. Take `O=S(=O)(c1cc(C(=S)Nc2ccc(F)c(F)c2)c(Cl)cc1Cl)N1CCOCC1` [Compound 13, 2,4-Dichloro-N-(3,4-difluorophenyl)-5-(morpholinosulfonyl)-benzothioamide]: the “ATX inhibitory activity (in words)” value on human recombinant ATX [1] was “retained similar inhibitory activity as the amide analogues”. Besides, at human recombinant ATX [2], the pNP-TMP inhibition entry was “none”. For the compound `O=S(=O)(c1cc(C(=S)Nc2cc(Cl)c(F)c(Cl)c2)c(Cl)cc1Cl)N1CCOCC1` [Compound 15, 2,4-Dichloro-N-(3,5-dichloro-4-fluorophenyl)-5-(morpholinosulfonyl)-benzothioamide], the “ATX inhibitory activity (in words)” value on human recombinant ATX [1] is “retained similar inhibitory activity as the amide analogues”. Also, the pNP-TMP inhibition entry at human recombinant ATX [2] was “none”.

With `O=S(=O)(Nc1cc(S(=O)(=O)N2CCOCC2)c(Cl)cc1Cl)c1cccc(F)c1` [Compound 19], at human recombinant ATX [1], the “ATX inhibitory activity (in words)” value was “lost their ATX inhibitory activity”. Moreover, the pNP-TMP inhibition result on human recombinant ATX [2] is on record as “none”. The corresponding values for `O=S(=O)(c1cc(N(S(=O)(=O)c2cccc(F)c2)S(=O)(=O)c2cccc(F)c2)c(Cl)cc1Cl)N1CCOCC1` [Compound 20] are “lost their ATX inhibitory activity” and “none”. Turning to `O=S(=O)(Nc1cccc(F)c1)c1cc(S(=O)(=O)N2CCOCC2)c(Cl)cc1Cl` [Compound 22, 2,4-Dichloro-N-(3-fluorophenyl)-5-(morpholinosulfonyl)-benzenesulfonamide], the “ATX inhibitory activity (in words)” value on human recombinant ATX [1] was “lost their ATX inhibitory activity”. Further, at human recombinant ATX [2], the pNP-TMP inhibition entry is on record as “none”.

`O=S(=O)(Nc1cc(F)c(F)c(F)c1)c1cc(S(=O)(=O)N2CCOCC2)c(Cl)cc1Cl` [Compound 23, 2,4-Dichloro-5-(morpholinosulfonyl)-N-(3,4,5-trifluorophenyl)-benzenesulfonamide]: the “ATX inhibitory activity (in words)” value at human recombinant ATX [1] is given as “lost their ATX inhibitory activity”. In addition, on human recombinant ATX [2], the pNP-TMP inhibition entry is recorded as “none”. Regarding `O=C(Nc1cc(F)c(F)c(F)c1)c1cc(NN2CCOCC2)c(Cl)cc1Cl` [Compound 25, 2,4-Dichloro-5-(morpholinoamino)-N-(3,4,5-trifluorophenyl)-benzamide], the “ATX inhibitory activity (in words)” value at human recombinant ATX [1] is recorded as “completely lost ATX inhibitory activity”. The pNP-TMP inhibition entry on human recombinant ATX [2] is “none”.

Take `CS(=O)(=O)N(C(=O)c1cc(NN2CCOCC2)c(Cl)cc1Cl)c1cc(F)c(F)c(F)c1` [Compound 26a, 2,4-Dichloro-N-(methylsulfonyl)-5-(morpholinoamino)-N-(3,4,5-trifluorophenyl)-benzamide]: the pNP-TMP inhibition entry at human recombinant ATX [2] is “none”.

Regarding `CN1CCN(S(=O)(=O)c2cc(C(=O)Nc3cc(F)c(F)c(F)c3)c(Cl)cc2Cl)CC1` [Compound 28a, 2,4-Dichloro-5-((4-methylpiperazin-1-yl)sulfonyl)-N-(3,4,5-trifluorophenyl)-benzamide], the pNP-TMP inhibition entry at human recombinant ATX [2] is “none”. On the same count and under the same terms, then `CN1CCN(S(=O)(=O)c2cc(C(=O)Nc3cc(Cl)c(F)c(Cl)c3)c(Cl)cc2Cl)CC1` [Compound 28b, 2,4-Dichloro-N-(3,5-dichloro-4-fluorophenyl)-5-((4-methylpiperazin-1-yl)sulfonyl)benzamide], with “none”.

On to `CN1CCN(S(=O)(=O)c2cc(C(=S)Nc3cc(Cl)c(F)c(Cl)c3)c(Cl)cc2Cl)CC1` [Compound 29, 2,4-Dichloro-N-(3,5-dichloro-4-fluorophenyl)-5-((4-methylpipera-zin-1-yl)sulfonyl)-benzothioamide], for which, at human recombinant ATX [2], the pNP-TMP inhibition result is reported as “none”.

Turning to `CCCCCCCCCCCCCCCc1ccc(CP(=O)(O)O)cc1` [compound 30, (4-pentadecylbenzyl)phosphonic acid, reference compound], the “resensitization of cancer stem-like cells to PT (in words)” value in data set [5] (4T1-TaxR cells) is listed as “effectively resensitized”. Further, the “further reduction of cell viability compared to PT alone” value in data set [5] (4T1-TaxR mammospheres, PT 100 nM, compound 5 μM, 3 days) was 25–30%.
